Active and inactive are the calls of the source. The rule behind the calls is not given here.
Experiments:
Klebsiella pneumoniae = assay: Antibacterial activity against ESBL positive Klebsiella pneumoniae ATCC 700603 after 24 hrs by resazurin dye based microdilution assay; format: functional; conditions: Klebsiella pneumoniae, 700603, 24 h
In short: (§1)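 MIC taken as the lowest concentration giving visible inhibition and/or by resazurin (1 mg/mL). Gentamicin was the control. Run in duplicate, repeated at least three times.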

HL-60(TB) = assay: Growth inhibition of human HL-60(TB) cells at 10 uM incubated for 48 hrs by sulforhodamine B assay; format: functional, cell-based
In short: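 NCI 60-line single-dose screen at 10 μM, 48 h. Cells in RPMI-1640 with 5% FBS and 2 mM L-glutamine at 37 °C, 5% CO2. Growth measured by TCA fixation and SRB staining (515 nm), relative to time-zero and untreated control wells.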

RPMI-8226 = assay: Growth inhibition of human RPMI8226 cells at 10 uM incubated for 48 hrs by sulforhodamine B assay; format: functional, cell-based
In short: (§2)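 NCI 60-line panel, single 10 μM dose. Cells were grown in RPMI-1640 with 5% FBS and 2 mM L-glutamine and pre-incubated 24 h before compound addition (DMSO stock). Exposure was 48 h at 37 °C, 5% CO2. Cells were fixed with cold TCA (10% final), stained with 0.4% SRB, bound dye dissolved in 10 mM Tris base, A515 read. Growth was taken relative to time-zero and untreated control plates.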

EKVX = assay: Growth inhibition of human EKVX cells at 10 uM incubated for 48 hrs by sulforhodamine B assay; format: functional, cell-based
In short: (§3)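 NCI 60-cell-line screen at a single 10 µM dose. Cells in RPMI-1640 with 5% FBS and 2 mM L-glutamine, pre-incubated 24 h, then treated for 48 h at 37 °C. TCA fixation, sulforhodamine B staining, absorbance at 515 nm. Percentage growth calculated against time-zero and untreated controls.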

HOP-62 = assay: Growth inhibition of human HOP62 cells at 10 uM incubated for 48 hrs by sulforhodamine B assay; format: functional, cell-based; in short: as §3
HOP-92 = assay: Growth inhibition of human HOP92 cells at 10 uM incubated for 48 hrs by sulforhodamine B assay; format: functional, cell-based; in short: as §2
NCI-H522 = assay: Growth inhibition of human NCI-H522 cells at 10 uM incubated for 48 hrs by sulforhodamine B assay; format: functional, cell-based; in short: as §2
COLO 205 = assay: Growth inhibition of human COLO205 cells at 10 uM incubated for 48 hrs by sulforhodamine B assay; format: functional, cell-based; in short: as §3
HCT-15 = assay: Growth inhibition of human HCT15 cells at 10 uM incubated for 48 hrs by sulforhodamine B assay; format: functional, cell-based; in short: as §3
SF-268 = assay: Growth inhibition of human SF268 cells at 10 uM incubated for 48 hrs by sulforhodamine B assay; format: functional, cell-based; in short: as §2
SNB-19 = assay: Growth inhibition of human SNB19 cells at 10 uM incubated for 48 hrs by sulforhodamine B assay; format: functional, cell-based
In short: (§4)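 NCI-60 single-dose screen at 10 µM for 48 h. Cells were grown in RPMI-1640 with 5% FBS and 2 mM L-glutamine and preincubated 24 h before compound. Time-zero plates were TCA-fixed at compound addition. After exposure, cells were TCA-fixed, stained with SRB and read at 515 nm. Percentage growth was calculated against time-zero and untreated-control absorbances.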

U-251 = assay: Growth inhibition of human U251 cells at 10 uM incubated for 48 hrs by sulforhodamine B assay; format: functional, cell-based; in short: as §4
LOX IMVI = assay: Growth inhibition of human LOXIMVI cells at 10 uM incubated for 48 hrs by sulforhodamine B assay; format: functional, cell-based; in short: as §2
SK-MEL-2 = assay: Growth inhibition of human SK-MEL-2 cells at 10 uM incubated for 48 hrs by sulforhodamine B assay; format: functional, cell-based; in short: as §4
SK-MEL-28 = assay: Growth inhibition of human SK-MEL-28 cells at 10 uM incubated for 48 hrs by sulforhodamine B assay; format: functional, cell-based; in short: as §4
SK-MEL-5 = assay: Growth inhibition of human SK-MEL-5 cells at 10 uM incubated for 48 hrs by sulforhodamine B assay; format: functional, cell-based; in short: as §4
IGROV-1 = assay: Growth inhibition of human IGROV1 cells at 10 uM incubated for 48 hrs by sulforhodamine B assay; format: functional, cell-based; in short: as §2
OVCAR-3 = assay: Growth inhibition of human OVCAR3 cells at 10 uM incubated for 48 hrs by sulforhodamine B assay; format: functional, cell-based; in short: as §2
SK-OV-3 = assay: Growth inhibition of human SKOV3 cells at 10 uM incubated for 48 hrs by sulforhodamine B assay; format: functional, cell-based; in short: as §4
A498 = assay: Growth inhibition of human A498 cells at 10 uM incubated for 48 hrs by sulforhodamine B assay; format: functional, cell-based; in short: as §3
RXF 393 = assay: Growth inhibition of human RXF393 cells at 10 uM incubated for 48 hrs by sulforhodamine B assay; format: functional, cell-based; in short: as §2
SN12C = assay: Growth inhibition of human SN12C cells at 10 uM incubated for 48 hrs by sulforhodamine B assay; format: functional, cell-based; in short: as §4
Hs-578T = assay: Growth inhibition of human Hs578T cells at 10 uM incubated for 48 hrs by sulforhodamine B assay; format: functional, cell-based; in short: as §2
T47D = assay: Growth inhibition of human T47D cells at 10 uM incubated for 48 hrs by sulforhodamine B assay; format: functional, cell-based; in short: as §4
Candida albicans [1] = assay: Antifungal activity against Candida albicans ATCC 10231 incubated for 48 hrs under dark condition by broth microdilution method; format: functional; conditions: ATCC 10231, 48 h
In short: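 CLSI M27-A3 broth microdilution in RPMI-1640, DMSO ≤1%, compounds at 250-0.98 µg/mL final. Inoculum 1-5 × 10^3 CFU/mL. Incubated 48 h at 30 °C in a moist dark chamber, read at OD405. MIC80 and MIC50 taken from % inhibition dose-response curves (mean ± SEM, triplicate). Amphotericin B was the positive control.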

Candida albicans [2] = assay: Growth inhibition of Candida albicans ATCC 10231 at 31.25 ug/ml incubated for 48 hrs under dark condition by broth microdilution method relative to control; format: functional; conditions: ATCC 10231, 48 h, read-out: GI
In short: (§5)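 CLSI M27-A3 broth microdilution in RPMI-1640, DMSO ≤1%. Inoculum 1-5 × 10^3 CFU/mL. Incubated 48 h at 30 °C, dark. % inhibition = 100 − (OD405 test − sterility control)/(OD405 growth control − sterility control), with growth and sterility control wells. Triplicate.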

Cryptococcus neoformans [3] = assay: Growth inhibition of Cryptococcus neoformans ATCC 32264 at 62.5 ug/ml incubated for 48 hrs under dark condition by broth microdilution method relative to control; format: functional; conditions: ATCC 32264, 48 h, read-out: GI; in short: as §5
Cryptococcus neoformans [4] = assay: Growth inhibition of Cryptococcus neoformans ATCC 32264 at 31.25 ug/ml incubated for 48 hrs under dark condition by broth microdilution method relative to control; format: functional; conditions: ATCC 32264, 48 h, read-out: GI; in short: as §5
Cryptococcus neoformans [5] = assay: Growth inhibition of Cryptococcus neoformans ATCC 32264 at 15.62 ug/ml incubated for 48 hrs under dark condition by broth microdilution method relative to control; format: functional; conditions: ATCC 32264, 48 h, read-out: GI; in short: as §5
Staphylococcus aureus = assay: Antibacterial activity against vancomycin-intermediate Staphylococcus aureus after 24 hrs by resazurin dye based microdilution assay; format: functional; in short: as §1
Escherichia coli = assay: Antibacterial activity against Escherichia coli ATCC 25922 after 24 hrs by resazurin dye based microdilution assay; format: functional; conditions: ATCC 25922, 24 h; in short: as §1

Compound | MIC (Klebsiella pneumoniae) [µg/mL] | growth inhibition (GI) (HL-60(TB)) | growth inhibition (GI) (RPMI-8226) | growth inhibition (GI) (EKVX) | growth inhibition (GI) (HOP-62) | growth inhibition (GI) (HOP-92) | growth inhibition (GI) (NCI-H522) | growth inhibition (GI) (COLO 205) | growth inhibition (GI) (HCT-15) | growth inhibition (GI) (SF-268) | growth inhibition (GI) (SNB-19) | growth inhibition (GI) (U-251) | growth inhibition (GI) (LOX IMVI) | growth inhibition (GI) (SK-MEL-2) | growth inhibition (GI) (SK-MEL-28) | growth inhibition (GI) (SK-MEL-5) | growth inhibition (GI) (IGROV-1) | growth inhibition (GI) (OVCAR-3) | growth inhibition (GI) (SK-OV-3) | growth inhibition (GI) (A498) | further results
COc1ccc(C2=NN(c3ccc(Cl)cc3)C(c3cccc(Nc4ccnc5cc(Cl)ccc45)c3)C2)cc1 (centres undefined) | > 1000 | inactive | inactive | inactive | inactive | inactive | inactive | inactive | inactive | inactive | inactive | inactive | inactive | inactive | inactive | inactive | inactive | inactive | inactive | inactive | growth inhibition (GI) (RXF 393): inactive; growth inhibition (GI) (SN12C): inactive; growth inhibition (GI) (Hs-578T): inactive; growth inhibition (GI) (T47D): inactive; MIC50 (Candida albicans [1]): ≥ 250 µg/mL; MIC80 (Candida albicans [1]): ≥ 250 µg/mL; inhibition of growth at 31.25 µg/mL (Candida albicans [2]): 1.19%; inhibition of growth at 62.5 µg/mL (Cryptococcus neoformans [3]): 14.1%; inhibition of growth at 31.25 µg/mL (Cryptococcus neoformans [4]): 13.1%; inhibition of growth at 15.62 µg/mL (Cryptococcus neoformans [5]): 12.6%; MIC (Staphylococcus aureus): > 1000 µg/mL; MIC (Escherichia coli): > 1000 µg/mL
Clc1ccc(C2=NN(c3ccccc3)C(c3cccc(Nc4ccnc5cc(Cl)ccc45)c3)C2)cc1 (centres undefined) | > 1000 | inactive | inactive | inactive | inactive | inactive | inactive | inactive | inactive | inactive | inactive | inactive | inactive | inactive | inactive | inactive | inactive | inactive | inactive | inactive | growth inhibition (GI) (RXF 393): inactive; growth inhibition (GI) (SN12C): inactive; growth inhibition (GI) (Hs-578T): inactive; growth inhibition (GI) (T47D): inactive; MIC50 (Candida albicans [1]): ≥ 250 µg/mL; MIC80 (Candida albicans [1]): ≥ 250 µg/mL; inhibition of growth at 31.25 µg/mL (Candida albicans [2]): 4.92%; inhibition of growth at 62.5 µg/mL (Cryptococcus neoformans [3]): 0%; inhibition of growth at 31.25 µg/mL (Cryptococcus neoformans [4]): 0%; inhibition of growth at 15.62 µg/mL (Cryptococcus neoformans [5]): 0%; MIC (Staphylococcus aureus): > 1000 µg/mL; MIC (Escherichia coli): > 1000 µg/mL
